Laboratory results taken from ChEMBL document CHEMBL4311941, “Development of Multifunctional Histone Deacetylase 6 Degraders with Potent Antimyeloma Activity” (J Med Chem, 2019).
Calls of active or inactive are those of the source. No cut-off for these calls is given here.

What was measured:
[1] = target: T1, Protein cereblon/Protein deacetylase HDAC6 (Homo sapiens, UniProt Q9UBN7+Q96SW2); test: Protac activity at CRBN/HDAC6 in human MM1S cells assessed as HDAC6 degradation at 10 to 100 nM measured after 6 hrs by Western blot analysis; assay type: cell-based
Target sequence in this assay (Q96SW2 whole entry, looked up): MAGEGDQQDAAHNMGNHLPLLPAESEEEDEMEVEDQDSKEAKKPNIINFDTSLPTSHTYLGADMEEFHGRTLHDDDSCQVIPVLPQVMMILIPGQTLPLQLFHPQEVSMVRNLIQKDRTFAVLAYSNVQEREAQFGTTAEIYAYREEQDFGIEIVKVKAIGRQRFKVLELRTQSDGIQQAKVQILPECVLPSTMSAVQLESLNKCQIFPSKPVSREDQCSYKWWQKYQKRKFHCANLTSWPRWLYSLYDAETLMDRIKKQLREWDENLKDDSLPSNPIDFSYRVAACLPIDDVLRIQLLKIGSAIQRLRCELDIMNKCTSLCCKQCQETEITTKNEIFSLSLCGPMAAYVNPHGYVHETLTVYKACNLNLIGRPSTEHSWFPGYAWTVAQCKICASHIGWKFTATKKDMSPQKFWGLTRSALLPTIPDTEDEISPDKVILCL
Target sequence in this assay (Q9UBN7 whole entry, looked up): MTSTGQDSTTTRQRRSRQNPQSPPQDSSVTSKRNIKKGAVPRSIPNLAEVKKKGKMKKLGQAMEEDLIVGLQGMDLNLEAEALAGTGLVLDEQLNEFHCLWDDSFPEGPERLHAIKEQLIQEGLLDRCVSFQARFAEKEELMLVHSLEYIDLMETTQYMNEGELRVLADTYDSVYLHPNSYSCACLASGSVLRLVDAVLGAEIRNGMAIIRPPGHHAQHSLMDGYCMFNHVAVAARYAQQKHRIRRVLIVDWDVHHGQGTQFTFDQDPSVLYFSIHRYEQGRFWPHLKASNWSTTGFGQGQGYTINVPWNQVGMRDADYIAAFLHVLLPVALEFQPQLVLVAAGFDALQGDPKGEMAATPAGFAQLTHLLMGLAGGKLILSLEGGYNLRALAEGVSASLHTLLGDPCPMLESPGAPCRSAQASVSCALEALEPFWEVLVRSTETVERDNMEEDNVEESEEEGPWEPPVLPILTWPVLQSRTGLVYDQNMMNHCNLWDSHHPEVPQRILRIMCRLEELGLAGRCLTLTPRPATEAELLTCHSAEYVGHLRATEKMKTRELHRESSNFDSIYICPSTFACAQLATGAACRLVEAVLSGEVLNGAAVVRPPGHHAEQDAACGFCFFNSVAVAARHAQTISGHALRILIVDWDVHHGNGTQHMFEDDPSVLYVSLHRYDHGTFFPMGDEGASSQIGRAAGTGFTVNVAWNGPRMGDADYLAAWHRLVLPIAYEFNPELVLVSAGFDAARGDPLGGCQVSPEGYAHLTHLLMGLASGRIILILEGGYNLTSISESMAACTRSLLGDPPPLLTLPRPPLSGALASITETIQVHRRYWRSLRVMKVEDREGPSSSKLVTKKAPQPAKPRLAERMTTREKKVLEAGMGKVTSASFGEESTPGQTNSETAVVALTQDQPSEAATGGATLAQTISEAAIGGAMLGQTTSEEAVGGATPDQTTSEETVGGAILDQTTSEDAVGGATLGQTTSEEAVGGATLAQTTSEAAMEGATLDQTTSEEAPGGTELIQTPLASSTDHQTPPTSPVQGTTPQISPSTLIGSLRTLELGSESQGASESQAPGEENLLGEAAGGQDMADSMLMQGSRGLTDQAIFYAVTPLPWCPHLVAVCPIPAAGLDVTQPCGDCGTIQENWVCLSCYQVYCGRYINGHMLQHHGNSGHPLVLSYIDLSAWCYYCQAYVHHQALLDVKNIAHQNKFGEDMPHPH

[2] = target: T1, Protein cereblon/Protein deacetylase HDAC6; test: Protac activity at CRBN/HDAC6 in human MM1S cells assessed as HDAC6 degradation measured after 6 hrs by ELISA; assay type: cell-based
Outline: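 In-cell ELISA: MM1S cells (5 × 10^4 per well) seeded overnight, treated 6 h (dosed as 5× medium; 0.1 nM–1 μM or 10/100 nM). Fixed in 8% formaldehyde/TBS, permeabilized with 0.1% Triton X, peroxidase quenched with 1% H2O2, blocked in 5% BSA. Anti-HDAC6 rabbit mAb (1:1000, 2 h) then HRP secondary; TMB read as OD450 − OD570. Background wells lacked primary antibody. Signal normalized to Janus Green and to DMSO wells, n = 3. DC50/Dmax from three-parameter fit.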

[3] = target: T1, Protein cereblon/Protein deacetylase HDAC6; test: Protac activity at CRBN/HDAC6 in human MM1S cells assessed as HDAC6 degradation at 3 to 30 nM measured after 6 hrs by Western blot analysis; assay type: cell-based
Target sequence in this assay (Q96SW2 whole entry, looked up): as the sequence (Q96SW2 whole entry, looked up) above
Target sequence in this assay (Q9UBN7 whole entry, looked up): as the sequence (Q9UBN7 whole entry, looked up) above

[4] = target: T2, Cereblon/Ikaros (Homo sapiens) (UniProt Q96SW2+Q13422); test: Protac activity at CRBN/IKZF1 in human MM1S cells assessed as IKZF1 degradation measured after 6 hrs by Western blot analysis; assay type: cell-based
[5] = target: T3, Protein cereblon/Zinc finger protein Aiolos (Homo sapiens) (UniProt Q96SW2+Q9UKT9); test: Protac activity at CRBN/IKZF3 in human MM1S cells assessed as IKZF3 degradation measured after 6 hrs by Western blot analysis; assay type: cell-based
[6] = target: T1, Protein cereblon/Protein deacetylase HDAC6; test: Protac activity at CRBN/HDAC6 in human MM1S cells assessed as HDAC6 degradation at 100 nM incubated for 6 hrs followed by compound washout and measured up to 48 hrs by Western blot analysis; assay type: cell-based
Outline: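 MM1S cells treated 6 h with 100 nM, washed with PBS to remove compound, then HDAC6 followed by immunoblot for up to 48 h. Lysis in RIPA; SDS-PAGE and PVDF transfer; primary antibody 4 °C overnight, HRP secondary, ECL.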
Target sequence in this assay (Q96SW2 whole entry, looked up): as the sequence (Q96SW2 whole entry, looked up) above
Target sequence in this assay (Q9UBN7 whole entry, looked up): as the sequence (Q9UBN7 whole entry, looked up) above

[7] = target: T3, Protein cereblon/Zinc finger protein Aiolos (Homo sapiens); test: Protac activity at CRBN/IKZF3 in human MM1S cells assessed as IKZF3 degradation at 100 nM incubated for 6 hrs followed by compound washout and measured after 12 hrs by Western blot analysis; assay type: cell-based
Outline: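 MM1S cells treated with 100 nM degrader for 6 h, then washed with PBS to remove compound. IKZF3 followed by immunoblot over up to 48 h after washout: RIPA lysate, SDS-PAGE, PVDF transfer, HRP secondary antibody and ECL imaging.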

[8] = target: T1, Protein cereblon/Protein deacetylase HDAC6; test: Protac activity at CRBN/HDAC6 in human RS4:11 cells assessed as HDAC6 degradation up to 10 uM incubated for 6 hrs by Western blot analysis; assay type: cell-based
Target sequence in this assay (Q96SW2 whole entry, looked up): as the sequence (Q96SW2 whole entry, looked up) above
Target sequence in this assay (Q9UBN7 whole entry, looked up): as the sequence (Q9UBN7 whole entry, looked up) above

Histone deacetylase 9 = Histone deacetylase 9 (Homo sapiens, UniProt Q9UKV0); test: Inhibition of human N-terminal tagged human HDAC9 expressed in HEK293T/17 using Boc-[TFA-Lys]-AMC as substrate preincubated for 10 mins followed by substrate addition and measured after 60 mins by fluorescence assay
Histone deacetylase 11 = target: T4, Histone deacetylase 11 (Homo sapiens, UniProt Q96DB2); test: Inhibition of human N-terminal tagged human HDAC11 expressed in HEK293T/17 using Boc-[TFA-Lys]-AMC as substrate preincubated for 10 mins followed by substrate addition and measured after 60 mins by fluorescence assay
T4 sequence (Q96DB2 whole entry): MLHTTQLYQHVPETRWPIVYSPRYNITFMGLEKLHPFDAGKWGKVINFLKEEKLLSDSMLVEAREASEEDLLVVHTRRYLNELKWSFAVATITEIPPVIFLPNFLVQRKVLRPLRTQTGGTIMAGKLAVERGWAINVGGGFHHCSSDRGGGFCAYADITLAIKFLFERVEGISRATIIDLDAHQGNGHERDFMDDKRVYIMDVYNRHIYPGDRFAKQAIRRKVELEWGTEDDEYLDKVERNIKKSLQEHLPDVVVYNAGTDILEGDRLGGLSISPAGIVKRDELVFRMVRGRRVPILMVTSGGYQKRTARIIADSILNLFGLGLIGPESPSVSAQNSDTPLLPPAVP

[9] = target: T1, Protein cereblon/Protein deacetylase HDAC6; test: Protac activity at CRBN/HDAC6 in human MM1S cells assessed as HDAC6 degradation at 100 nM measured after 6 hrs in presence of E3 ligase ligand pomalidomide by Western blot analysis; assay type: cell-based
Target sequence in this assay (Q96SW2 whole entry, looked up): as the sequence (Q96SW2 whole entry, looked up) above
Target sequence in this assay (Q9UBN7 whole entry, looked up): as the sequence (Q9UBN7 whole entry, looked up) above

[10] = target: T2, Cereblon/Ikaros (Homo sapiens); test: Protac activity at CRBN/IKZF1 in human MM1S cells assessed as IKZF1 degradation at 100 nM measured after 6 hrs in presence of E3 ligase ligand pomalidomide by Western blot analysis; assay type: cell-based
[11] = target: T1, Protein cereblon/Protein deacetylase HDAC6; test: Protac activity at CRBN/HDAC6 in human MM1S cells assessed as HDAC6 degradation at 100 nM measured after 6 hrs in presence of NAE inhibitor MLN 4924 by Western blot analysis; assay type: cell-based
Target sequence in this assay (Q96SW2 whole entry, looked up): as the sequence (Q96SW2 whole entry, looked up) above
Target sequence in this assay (Q9UBN7 whole entry, looked up): as the sequence (Q9UBN7 whole entry, looked up) above

[12] = target: T2, Cereblon/Ikaros (Homo sapiens); test: Protac activity at CRBN/IKZF1 in human MM1S cells assessed as IKZF1 degradation at 100 nM measured after 6 hrs in presence of NAE inhibitor MLN 4924 by Western blot analysis; assay type: cell-based
Outline: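 MM1S cells seeded at 1 × 10^6 per well overnight. Pretreated 1 h with pomalidomide, Next-A, MLN 4924 or DMSO, then given 100 nM degrader or DMSO for 6 h. Lysed in RIPA with protease inhibitors, 10−40 μg protein run on SDS-PAGE and transferred to PVDF. Blots probed for IKZF1/IKZF3, detected by ECL and quantified by densitometry.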

[13] = target: T5, Protein cereblon/Histone deacetylase 4 (Homo sapiens) (UniProt P56524+Q96SW2); test: Protac activity at CRBN/HDAC4 in human MM1S cells assessed as HDAC4 degradation at 100 nM measured after 6 hrs in presence of proteasome inhibitor MG132 by Western blot analysis; assay type: cell-based
[14] = target: T5, Protein cereblon/Histone deacetylase 4 (Homo sapiens); test: Protac activity at CRBN/HDAC4 in human MM1S cells assessed as HDAC4 degradation at 100 nM measured after 6 hrs in presence of proteasome inhibitor bortezomib by Western blot analysis; assay type: cell-based
MM1.S [15] = test: Antiproliferative activity against human MM1S cells assessed as reduction in cell viability measured after 72 hrs by resazurin dye based assay; assay type: functional
Outline: (§1)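 MM1S cells seeded at 1 × 10^4 per well, left overnight, then given compound or DMSO vehicle (added as 5× dosing medium) for 72 h at 37 °C, 5% CO2. Resazurin added (10× solution, 1 mg/mL), then incubated overnight at 37 °C. OD read at 570 and 600 nm. Viability is relative to vehicle, n = 3. Curves fitted as [inhibitor] vs response (three parameters); test range 0.3 nM–3 μM.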

MM1.S [16] = test: Antiproliferative activity against human MM1S cells assessed as reduction in cell viability measured after 72 hrs by resazurin dye based assay relative to control; assay type: functional; outline: as §1

T5 sequence (P56524 whole entry, looked up): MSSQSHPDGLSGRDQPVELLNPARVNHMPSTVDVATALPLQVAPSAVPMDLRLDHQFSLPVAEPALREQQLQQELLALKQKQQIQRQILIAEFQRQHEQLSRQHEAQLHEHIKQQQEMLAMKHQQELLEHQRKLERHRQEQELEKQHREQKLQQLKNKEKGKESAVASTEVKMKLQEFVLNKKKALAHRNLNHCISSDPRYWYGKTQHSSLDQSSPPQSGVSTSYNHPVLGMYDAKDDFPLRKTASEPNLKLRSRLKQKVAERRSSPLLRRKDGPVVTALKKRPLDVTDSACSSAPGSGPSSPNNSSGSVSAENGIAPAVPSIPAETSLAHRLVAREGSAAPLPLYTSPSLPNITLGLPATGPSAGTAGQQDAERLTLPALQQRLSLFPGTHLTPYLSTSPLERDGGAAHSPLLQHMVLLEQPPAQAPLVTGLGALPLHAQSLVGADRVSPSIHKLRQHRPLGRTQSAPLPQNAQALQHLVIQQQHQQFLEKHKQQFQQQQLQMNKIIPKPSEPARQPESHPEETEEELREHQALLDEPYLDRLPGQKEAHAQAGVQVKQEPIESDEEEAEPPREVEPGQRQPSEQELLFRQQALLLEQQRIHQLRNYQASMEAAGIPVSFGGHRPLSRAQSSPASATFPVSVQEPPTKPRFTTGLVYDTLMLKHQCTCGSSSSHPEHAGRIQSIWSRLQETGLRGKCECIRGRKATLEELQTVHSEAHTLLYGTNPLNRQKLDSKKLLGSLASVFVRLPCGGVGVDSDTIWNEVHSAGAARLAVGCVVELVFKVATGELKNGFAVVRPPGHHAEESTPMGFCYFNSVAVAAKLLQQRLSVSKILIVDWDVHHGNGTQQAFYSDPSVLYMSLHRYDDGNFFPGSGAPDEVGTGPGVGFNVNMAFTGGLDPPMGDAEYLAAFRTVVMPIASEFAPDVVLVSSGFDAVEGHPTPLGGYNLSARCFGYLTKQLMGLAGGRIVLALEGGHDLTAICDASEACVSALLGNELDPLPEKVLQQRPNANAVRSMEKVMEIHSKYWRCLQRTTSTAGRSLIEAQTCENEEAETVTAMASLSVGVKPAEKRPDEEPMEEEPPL
T5 sequence (Q96SW2 whole entry, looked up): as the sequence (Q96SW2 whole entry, looked up) above
T3 sequence (Q96SW2 whole entry, looked up): as above
T3 sequence (Q9UKT9 whole entry, looked up): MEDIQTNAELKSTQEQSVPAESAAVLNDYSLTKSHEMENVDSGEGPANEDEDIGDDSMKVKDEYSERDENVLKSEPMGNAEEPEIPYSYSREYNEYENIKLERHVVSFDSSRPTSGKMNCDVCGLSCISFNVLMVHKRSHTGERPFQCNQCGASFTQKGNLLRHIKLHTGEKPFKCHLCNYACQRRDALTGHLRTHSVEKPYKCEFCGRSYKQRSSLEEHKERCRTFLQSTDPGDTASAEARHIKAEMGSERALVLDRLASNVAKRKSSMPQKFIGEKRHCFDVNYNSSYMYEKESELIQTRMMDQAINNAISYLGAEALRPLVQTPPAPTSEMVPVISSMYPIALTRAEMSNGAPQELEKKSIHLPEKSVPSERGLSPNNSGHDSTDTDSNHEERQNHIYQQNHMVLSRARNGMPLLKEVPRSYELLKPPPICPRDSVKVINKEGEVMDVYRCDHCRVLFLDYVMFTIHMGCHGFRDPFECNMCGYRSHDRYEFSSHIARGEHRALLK

## CCCCN(Cc1ccc(C(=O)NO)cc1)C(=O)Nc1ccc(OCCCCCn2cc(CNc3cccc4c3C(=O)N(C3CCC(=O)NC3=O)C4=O)nn2)cc1 (stereo not drawn)
[1]
  Activity: Active
[2]
  DC50: 0.00164 µM
[3]
  Activity: Active
[4]
  Activity: Dose-dependent effect
[5]
  Activity: Dose-dependent effect
[6]
  Activity: Active
[7]
  Activity: inactive
[8]
  Activity: Active
Histone deacetylase 9
  IC50: 0.3 to 30 µM
Histone deacetylase 11
  IC50: 0.3 to 30 µM
[9]
  Activity: inactive
[10]
  Activity: Active
[11]
  Activity: inactive
[12]
  Activity: inactive
[13]
  Activity: inactive
[14]
  Activity: inactive
MM1.S [15]
  EC50: 0.0749 µM
MM1.S [16]
  Imax: 63.1%
